The nature of series [1]: folding enthalpy; higher = less favourable; fluorescence melt of hairpins on a sequencing array, two-state fit. The note with it: sodium 0.088 M. In short, it runs like this: (§1)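 Folding enthalpy and melting temperature were estimated with bootstrapped two-state fits and combined across four replicates by inverse-variance weighting, with fitted temperatures raised by 9.35 °C to match UV melts. The data were Cy3 fluorescence of library hairpins, with annealed Cy3 and quencher oligos, on a sequenced MiSeq flow cell in 50 mM Na-HEPES pH 8.0, 25 mM NaCl, imaged in 2.5 °C steps up to 60 °C and normalised to pre-quench Cy3 and control constructs.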

A short description of series [2]: melting temperature; fluorescence melt of hairpins on a sequencing array, two-state fit, raised by 9.35 °C to match UV melts. The note with it: sodium 0.088 M. In short, it runs like this: as §1

As to GTACACGGAAACGTGTGC (.(((((....))))).), in series [1], the folding enthalpy was -27.1 kcal/mol. In addition, in series [2], the Tm was 56.2 °C.
On the same counts, the results for GTACACTCGAAAGAGTAC (((..(((....)))))) are -13.8 kcal/mol and 29.4 °C.
As for GTACAGGGAAACCTGCAC ((.((((....)))).)), the folding enthalpy in series [1] was -22.4 kcal/mol. In addition, the Tm in series [2] was found to be 39.7 °C.
Regarding GTACAGGGAAACTTGTAC (((((.(....).))))), the folding enthalpy in series [1] was -30.4 kcal/mol. The Tm in series [2] amounted to 39.8 °C.
Regarding GTACAGGGAAACTTGTGC (.(((.(....).))).), the folding enthalpy in series [1] is -16 kcal/mol. In addition, the Tm in series [2] was 27.9 °C.
In the case of GTACATCGAAAGATTAC (((.(((....)))))), the folding enthalpy in series [1] is -20.3 kcal/mol. Moreover, in series [2], the Tm was 32.1 °C.
Turning to GTACCACGAAAGTGTAC (((.(((....)))))), in series [1], the folding enthalpy is -22 kcal/mol. In addition, the Tm in series [2] was found to be 42.3 °C.
As for GTACCAGGAAACTGATAC (((.(((....))).))), the folding enthalpy in series [1] is -26.6 kcal/mol. In series [2], the Tm is 31.4 °C.
GTACCAGGAAACTGGTGC (.(((((....))))).): in series [1], the folding enthalpy is -43 kcal/mol. Moreover, in series [2], the Tm came out at 51.4 °C.
For the sequence GTACCCCGAAAGGGATAC (((.(((....))).))), in series [1], the folding enthalpy is -19.6 kcal/mol. In addition, the Tm in series [2] was found to be 46.1 °C.
Take GTACCCCGAAAGGGTAC (((.(((....)))))): the folding enthalpy in series [1] is -28.3 kcal/mol. The Tm in series [2] worked out at 58.3 °C.
In the case of GTACCCGAAAGGGAATAC ((((((....)))..))), the folding enthalpy in series [1] is -12.4 kcal/mol. The Tm in series [2] amounted to 29.7 °C.
With GTACCCGAAAGGGCGTAC ((((((....)))..))), the folding enthalpy in series [1] is -14.3 kcal/mol. In series [2], the Tm was 34.2 °C.
Take GTACCCGAAAGGGTTAC ((((((....))).))): the folding enthalpy in series [1] was -13.4 kcal/mol. Further, the Tm in series [2] came to 46.4 °C.
With GTACCGGGAAACCGATAC (((.(((....))).))), in series [1], the folding enthalpy is -27.7 kcal/mol. The Tm in series [2] was found to be 40 °C.
As to GTACCGGGAAACTGGTAC (((((.(....).))))), the folding enthalpy in series [1] is -33.2 kcal/mol. Also, the Tm in series [2] was 51.4 °C.
For GTACGAGGAAACTTGTAC ((((.((....)).)))) the same measures were -37.1 kcal/mol and 44 °C.
On the same counts, the results for GTACGCCGAAAGGCTAC (((.(((....)))))) are -15.1 kcal/mol and 47.6 °C.
For GTACGCGAAAGCGATAC ((((((....))).))), the folding enthalpy in series [1] was -13.9 kcal/mol. Besides, the Tm in series [2] turned out to be 48.2 °C.
For GTACGCGAAAGCGATTAC ((((((....)))..))), in series [1], the folding enthalpy was -11.2 kcal/mol. Also, the Tm in series [2] came to 29.7 °C.
For the sequence GTACGCGAAAGCGTCTAC ((((((....)))..))), the folding enthalpy in series [1] was -7.82 kcal/mol. Also, in series [2], the Tm was 39.9 °C.
For GTACGCGAAAGCGTGTAC ((((((....)))..))) the same measures were -9.86 kcal/mol and 38 °C.
For the sequence GTACGGAAACGTAC (((((....))))), in series [1], the folding enthalpy was -32.4 kcal/mol. In series [2], the Tm came to 53.7 °C.
GTACGGGGAAACCCGCAC ((.((((....)))).)): in series [1], the folding enthalpy was -18.6 kcal/mol. For the same sequence, the Tm in series [2] came out at 54.3 °C.
On the same counts, the results for GTACGGGGAAACCTGTGC (.((.((....)).)).) are -25.8 kcal/mol and 37.3 °C.
For GTACGTCGAAAGACATAC (((.(((....))).))) the same measures were -20.1 kcal/mol and 38.4 °C.
GTACGTGGAAACGTGTAC ((((..(....)..)))): in series [1], the folding enthalpy is -12.3 kcal/mol. Further, the Tm in series [2] came out at 37.4 °C.
Consider GTACTACGAAAGTAATAC (((.(((....))).))), for which, in series [1], the folding enthalpy was -15.2 kcal/mol. Also, the Tm in series [2] amounted to 29.8 °C.
With GTACTAGAAATAGTAC ((((((....)))))), the folding enthalpy in series [1] is -27.2 kcal/mol. The Tm in series [2] came out at 42.4 °C.
Regarding GTACTCGAAAGAGCTAC ((((((....))).))), the folding enthalpy in series [1] is -16.4 kcal/mol. Further, the Tm in series [2] came out at 35 °C.
On the same counts, the results for GTACTCGCGAAAGCGTAC (((..(((....)))))) are -11.1 kcal/mol and 30.4 °C.
In the case of GTACTGAAAAGTAC (((((....))))), in series [1], the folding enthalpy was -20.8 kcal/mol. The Tm in series [2] amounted to 46.8 °C.
For GTACTGGGAAACTAGTGC (.(((.(....).))).) the same measures were -19.4 kcal/mol and 31.2 °C.
On the same counts, the results for GTACTTGGAAACAAGCAC ((.((((....)))).)) are -25.8 kcal/mol and 37.8 °C.
On the same counts, the results for GTAGAAGCGAAAGCTTAC (((..(((....)))))) are -11.6 kcal/mol and 30.1 °C.
Regarding GTAGACCCGAAAGGGTAC (((..(((....)))))), the folding enthalpy in series [1] is -9.26 kcal/mol. In series [2], the Tm was 32.3 °C.
In the case of GTAGACCGAAAGGTGTAC (((.(((....))).))), the folding enthalpy in series [1] is -36.3 kcal/mol. The Tm in series [2] came out at 50.8 °C.
